Measurements: ChEMBL document CHEMBL2040734, “Benzothiazoles: search for anticancer agents” (2012)

Columns and labels:
Assay type in all cases: functional
[1] = tested on: NCI-H522; assay: Cytotoxicity against human NCI-H522 cells assessed as cell growth at 0.01 uM after 48 hrs by sulforhodamine B assay; details: NCI-H522, 48 h, read-out: Activity
[2] = tested on: SNB-75; assay: Growth inhibition of human SNB75 cells after 48 hrs by sulforhodamine B assay; details: SNB-75, 48 h
In short: (§1)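 Adherent NCI-60 lines were grown in RPMI 1640 with 5% FBS and 2 mM L-glutamine, plated at 5000–40,000 cells/well and preincubated 24 h. They were then exposed to five concentrations (0.01–100 µM, from a DMSO stock) for 48 h at 37 °C, 5% CO2. Cells were fixed with cold TCA (10% final, 60 min, 4 °C) and stained with 0.4% SRB. Dye was solubilized in 10 mM Tris base and A515 read. GI50 was derived from time-zero, control and treated absorbances.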

[3] = tested on: NCI-H522; assay: Cytotoxicity against human NCI-H522 cells assessed as cell growth at 100 uM after 48 hrs by sulforhodamine B assay; details: NCI-H522, 48 h, read-out: Activity
[4] = tested on: MDA-MB-231; assay: Cytotoxicity against human MDA-MB-231 cells assessed as cell growth at 10 uM after 48 hrs by sulforhodamine B assay; details: MDA-MB-231, 48 h, read-out: Activity
[5] = tested on: U-251; assay: Growth inhibition of human U251 cells after 48 hrs by sulforhodamine B assay; details: U-251, 48 h; in short: as §1
[6] = tested on: SK-MEL-2; assay: Growth inhibition of human SK-MEL-2 cells after 48 hrs by sulforhodamine B assay; details: SK-MEL-2, 48 h; in short: as §1
[7] = tested on: OVCAR-8; assay: Cytotoxicity against human OVCAR8 cells assessed as cell growth at 1 uM after 48 hrs by sulforhodamine B assay; details: OVCAR-8, 48 h, read-out: Activity
[8] = tested on: SF-539; assay: Cytotoxicity against human SF539 cells assessed as cell growth at 1 uM after 48 hrs by sulforhodamine B assay; details: SF-539, 48 h, read-out: Activity
[9] = tested on: CAKI-1; assay: Cytotoxicity against human Caki1 cells assessed as cell growth at 0.1 uM after 48 hrs by sulforhodamine B assay; details: CAKI-1, 48 h, read-out: Activity
In short: (§2)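 NCI-60 five-dose screen. Cells were grown in RPMI 1640 with 5% FBS and 2 mM L-glutamine and preincubated 24 h. Compound (DMSO stock) was tested at 0.01, 0.1, 1, 10 and 100 µM for 48 h at 37 °C. Cells were fixed in situ with cold TCA (final 10%) and stained with 0.4% SRB. A515 was read, and percent growth was calculated against time-zero and control plates.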

[10] = tested on: OVCAR-5; assay: Growth inhibition of human OVCAR5 cells after 48 hrs by sulforhodamine B assay; details: OVCAR-5, 48 h; in short: as §1
[11] = tested on: EKVX; assay: Cytotoxicity against human EKVX cells assessed as cell growth at 10 '-5 M after 48 hrs by sulforhodamine B assay; details: read-out: Activity
In short: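 Primary one-dose screen across the NCI 60-line panel at 10 µM. Cells were grown in RPMI 1640 with 5% FBS and 2 mM L-glutamine and held 24 h before drug. Drug was diluted from a DMSO concentrate. Exposure was 48 h at 37 °C, 5% CO2. Cells were fixed with TCA and stained with SRB, with absorbance read at 515 nm. Percent growth was calculated against time-zero and untreated control.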

[12] = tested on: MOLT-4; assay: Growth inhibition of human MOLT4 cells after 48 hrs by sulforhodamine B assay; details: MOLT-4, 48 h
In short: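 Leukemia suspension lines were grown in RPMI 1640 with 5% FBS and 2 mM L-glutamine and plated at 5000–40,000 cells/well with 24 h preincubation. They were treated at 0.01, 0.1, 1, 10 and 100 µM (DMSO stock) for 48 h at 37 °C. Settled cells were fixed with 80% TCA (16% final) and stained with 0.4% SRB in 1% acetic acid, then read at 515 nm. GI50 was calculated against time-zero and control wells.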

[13] = tested on: CAKI-1; assay: Cytotoxicity against human Caki1 cells assessed as cell growth at 1 uM after 48 hrs by sulforhodamine B assay; details: CAKI-1, 48 h, read-out: Activity; in short: as §2
[14] = tested on: HCT-15; assay: Cytotoxicity against human HCT15 cells assessed as cell growth at 1 uM after 48 hrs by sulforhodamine B assay; details: HCT-15, 48 h, read-out: Activity
In short: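 Five-dose NCI panel run at 0.01, 0.1, 1, 10 and 100 µM. Cells were in RPMI 1640 with 5% FBS and 2 mM L-glutamine, seeded at 5000–40,000 cells/well and pre-incubated 24 h. Drug was diluted from a DMSO stock into medium with 50 µg/ml gentamicin. Exposure was 48 h at 37 °C, 5% CO2. Cells were fixed with cold TCA and stained with 0.4% SRB, read at 515 nm. Percent growth came from time-zero, control and test absorbances.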

[15] = tested on: NCI-H322M; assay: Growth inhibition of human NCI-H322M cells after 48 hrs by sulforhodamine B assay; details: for CC50: read-out: LC50 (the source's name); in short: as §1
[16] = tested on: CCRF-CEM; assay: Cytotoxicity against human CCRF-CEM cells assessed as cell growth at 10 uM after 48 hrs by sulforhodamine B assay; details: read-out: Activity
In short: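 CCRF-CEM suspension leukemia cells in RPMI 1640 with 5% FBS and 2 mM L-glutamine, plated 24 h before dosing. Five concentrations (0.01–100 µM) were applied from a DMSO stock for 48 h at 37 °C. Settled cells were fixed with 80% TCA (final 16%) and stained with SRB, with read-out at 515 nm. Percent growth was derived from time-zero and control absorbances.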

[17] = tested on: UACC-257; assay: Growth inhibition of human UACC257 cells after 48 hrs by sulforhodamine B assay; details: UACC-257, 48 h; for CC50: read-out: LC50 (the source's name); in short: as §1
[18] = tested on: SK-OV-3; assay: Cytotoxicity against human SKOV3 cells assessed as cell growth at 0.01 uM after 48 hrs by sulforhodamine B assay; details: SK-OV-3, 48 h, read-out: Activity
[19] = tested on: CAKI-1; assay: Cytotoxicity against human Caki1 cells assessed as cell growth at 10 '-5 M after 48 hrs by sulforhodamine B assay; details: CAKI-1, 48 h, read-out: Activity
In short: (§3)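 Primary NCI-60 single-dose screen at 10 µM. Cells were grown in RPMI 1640 with 5% FBS and 2 mM L-glutamine and plated 24 h before drug addition. Compound was solubilized in DMSO, then exposed for 48 h at 37 °C under 5% CO2. Cells were TCA-fixed and stained with SRB, and absorbance was read at 515 nm. Growth was expressed relative to time-zero and untreated controls.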

[20] = tested on: 786-0; assay: Cytotoxicity against human 786-0 cells assessed as cell growth at 10 '-5 M after 48 hrs by sulforhodamine B assay; details: 786-0, 48 h, read-out: Activity; in short: as §3
[21] = tested on: IGROV-1; assay: Cytotoxicity against human IGROV1 cells assessed as cell growth at 1 uM after 48 hrs by sulforhodamine B assay; details: IGROV-1, 48 h, read-out: Activity
[22] = tested on: SK-MEL-2; assay: Cytotoxicity against human SK-MEL-2 cells assessed as cell growth at 0.1 uM after 48 hrs by sulforhodamine B assay; details: SK-MEL-2, 48 h, read-out: Activity

| Compound | growth at 0.01 µM [1] | GI50 [2] | LC50 [2] | growth at 100 µM [3] | growth at 10 µM [4] | GI50 [5] | TGI [5] | TGI [6] | growth at 1 µM [7] | growth at 1 µM [8] | growth at 0.1 µM [9] | GI50 [10] | LC50 [10] | TGI [10] | growth at 10 µM [11] | GI50 [12] | LC50 [12] | TGI [12] | growth at 1 µM [13] | growth at 1 µM [14] | further results |
| --- | --- | --- | --- | --- | --- | --- | --- | --- | --- | --- | --- | --- | --- | --- | --- | --- | --- | --- | --- | --- | --- |
| Cc1ccc2nc(Nc3c(C)cccc3C)sc2c1 | 85% | 1.26 µM | > 100 µM | 34% | 22% | 25.4 µM | > 100 µM | > 100 µM | 89% | 76% | 83% | > 100 µM | > 100 µM | > 100 µM | 54.1% | > 100 µM | > 100 µM | > 100 µM | 39% | 48% | TGI [2]: > 100 µM; LC50 [5]: > 100 µM; LC50 (concentration killing 50% of cells present at time zero) [6]: > 100 µM; GI50 [15]: > 100 µM; TGI [15]: > 100 µM; CC50 [15]: > 100 µM; growth at 10 µM [16]: 58%; GI50 [17]: > 100 µM; TGI [17]: > 100 µM; CC50 [17]: > 100 µM; growth at 0.01 µM [18]: 101%; growth at 10 µM [19]: 22.1%; growth at 10 µM [20]: 57.8%; growth at 1 µM [21]: 83%; growth at 0.1 µM [22]: 99% |
| Clc1cccc(Cl)c1Nc1nc2cccc(Cl)c2s1 | 88% | 0.791 µM | > 100 µM | -49% | -93% | 1.31 µM | 2.79 µM | 3.35 µM | 58% | 77% | 73% | 1.48 µM | 5.61 µM | 2.88 µM | -7.99% | 1.05 µM | > 100 µM | 3.75 µM | 18% | 59% | GI50 [6]: 1.43 µM; GI50 [15]: 1.46 µM; TGI [15]: 3.01 µM; CC50 [15]: 6.19 µM; growth at 10 µM [16]: -34%; GI50 [17]: 1.35 µM; TGI [17]: 3.1 µM; CC50 [17]: 7.09 µM; growth at 0.01 µM [18]: 101%; growth at 10 µM [19]: -10.6%; growth at 10 µM [20]: -59.7%; growth at 1 µM [21]: 55%; growth at 0.1 µM [22]: 88% |
